We go through nine compounds from ChEMBL document CHEMBL1124448, “Comparison of the biological effects of selected 5,8-dideazafolate analogues with their 2-desamino counterparts” (J Med Chem, 1989).

Each structure is given as a SMILES string.

Experiment [1] deals with L1210. Put plainly: Inhibition of the growth of methotrexate resistant L1210 leukemia/R 81 cells in culture. The settings on record: Mus musculus. It counts as functional, cell-based. The essentials:
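MTT viability assay, 48 h. Log-phase cells were plated at […] onto serial drug dilutions in RPMI 1640 with 10% fetal bovine serum, in 8% CO2, humidified. MTT (5 mg/mL stock) was added for 3 h and the formazan dissolved in 0.04 N HCl/2-propanol. A570 was read within 1 h. Each plate carried no-drug control and no-cell blank rows. IC50 determined.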

Experiment [2] relates to L1210. Put plainly: Inhibition of the growth of methotrexate sensitive L1210 leukemia/S cells in culture. The class given is functional, cell-based. The settings on record: Mus musculus. In short, it runs like this: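 MTT viability assay, 48 h. MTT (5 mg/mL stock) was added for 3 h and the formazan dissolved in 0.04 N HCl/2-propanol. A570 was read within 1 h. Each plate carried no-drug control and no-cell blank rows. IC50 determined.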

For experiment [3], the target named is Thymidylate synthase (Mus musculus, UniProt P07607). The experiment can be described thus: Inhibition of L1210 leukemia thymidylate synthase (TS) enzyme. Particulars: read-out: I50.
Chain of Thymidylate synthase (P07607 whole entry): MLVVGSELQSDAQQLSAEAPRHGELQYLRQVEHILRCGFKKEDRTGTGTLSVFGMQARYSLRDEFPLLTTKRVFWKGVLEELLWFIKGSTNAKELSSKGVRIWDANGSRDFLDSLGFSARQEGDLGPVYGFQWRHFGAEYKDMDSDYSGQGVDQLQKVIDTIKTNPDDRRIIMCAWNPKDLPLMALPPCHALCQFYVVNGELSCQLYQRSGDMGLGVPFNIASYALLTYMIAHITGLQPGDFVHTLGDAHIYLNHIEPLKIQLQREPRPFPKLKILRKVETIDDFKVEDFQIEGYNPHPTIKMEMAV

Consider `Nc1nc(=O)c2cc(CSc3ccc(C(=O)NC(CCC(=O)O)C(=O)O)cc3)ccc2[nH]1` (stereo not given), for which the results for the IC50 in experiment [1] and in experiment [2] were more than 200 µM and 7.6 µM, respectively.
Taken in the same sequence, the figures for `Nc1nc(O)c2cc(COc3ccc(C(=O)NC(CCC(=O)O)C(=O)O)cc3)ccc2n1` (stereo not given) were 39 µM and 1.2 µM.
For `O=C(O)CCC(NC(=O)c1ccc(CNc2ccc3ncnc(O)c3c2)cc1)C(=O)O` (stereo not given), the values for the IC50 in experiment [1], in experiment [2] and in experiment [3] were more than 200 µM, 0.53 µM and 25 µM, respectively.
For the compound `C#CCN(Cc1ccc2ncnc(O)c2c1)c1ccc(C(=O)NC(CCC(=O)O)C(=O)O)cc1` (stereo not given), the results for the IC50 in experiment [1] and in experiment [2] were 75 µM and 0.27 µM, respectively.
As to `O=C(O)CCC(NC(=O)c1ccc(SCc2ccc3ncnc(O)c3c2)cc1)C(=O)O` (stereo not given), the IC50 in experiment [1] was more than 200 µM; in experiment [2], 1.3 µM; in experiment [3] it was 13.8 µM.
In the same order, the values of `O=C(O)CCC(NC(=O)c1ccc(OCc2ccc3ncnc(O)c3c2)cc1)C(=O)O` (stereo not given) are more than 200 µM, 0.28 µM and 49 µM.
For `Nc1nc(=O)c2cc(NCc3ccc(C(=O)NC(CCC(=O)O)C(=O)O)cc3)ccc2[nH]1` (stereo not given), the IC50 was more than 200 µM in experiment [1] and 3.2 µM in experiment [2].
In experiment [1], `C#CCN(Cc1ccc2[nH]c(N)nc(=O)c2c1)c1ccc(C(=O)NC(CCC(=O)O)C(=O)O)cc1` (stereo not given) yielded an IC50 of 116 µM.
Consider `CN(Cc1cnc2nc(N)nc(N)c2n1)c1ccc(C(=O)N[C@@H](CCC(=O)O)C(=O)O)cc1` [METHOTREXATE], for which the IC50 came out at 186 µM in experiment [1] and 0.0044 µM in experiment [2].
